Data taken from ChEMBL document CHEMBL1124612, “Synthesis and structure-activity relationships of a series of anxioselective pyrazolopyridine ester and amide anxiolytic agents” (J Med Chem, 1989).
Active and inactive are the calls of the source. The calls are words filed in the database; no cut-off is given here.

Experiments:
[1] = biological target: GABA-A receptor; anion channel; assay: (§1) Inhibition of [3H]flunitrazepam binding to GABA-A benzodiazepine receptor of rat cerebral cortex; type: tissue-based
Rattus norvegicus [2] = assay: Minimum effective dose (po) tested for its anxiolytic activity in rat using the shock-induced suppression of drinking (SSD) test; NS is No Significant activity at 100 MG/kG; type: functional, organism-based; details: 100 M
In short: (§2)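 Rats (n = 8 per dose) were dosed orally at one or more levels and then run in the shock-induced suppression of drinking conflict test. MED is the dose producing a significant rise (p < 0.05, Student's t test) in mean shocks accepted relative to vehicle-treated controls.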

[3] = tested on: GABA-A receptor; anion channel; assay: Inhibition of [3H]flunitrazepam binding to GABA-A benzodiazepine receptor of rat cerebral cortex (Not Significant at 5000 nM); type: tissue-based
In short: (§3)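 Rat cerebral cortex membranes were incubated with [3H]flunitrazepam in the presence of the test agent at a single concentration (nM), run in triplicate with under 7% variation between values. Binding is reported as % inhibition of [3H]flunitrazepam binding.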

Rattus norvegicus [4] = assay: Minimum effective dose (ip) tested for its anxiolytic activity in rat using the shock-induced suppression of drinking (SSD) test; NS is No Significant activity at 5 mg/Kg; type: functional, organism-based
In short: (§4)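 Shock-induced suppression of drinking (Vogel-type conflict) in rats, with compounds given intraperitoneally at one or more dose levels, 8 rats per dose. MED is the lowest dose giving a significant increase (p < 0.05, Student's t test) in the mean number of shocks taken versus vehicle control.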

Rattus norvegicus [5] = assay: Minimum effective dose (ip) tested for its anxiolytic activity in rat using the shock-induced suppression of drinking (SSD) test; NS is No Significant activity at […]; type: functional, organism-based; in short: as §4
Rattus norvegicus [6] = assay: Minimum effective dose (po) tested for its anxiolytic activity in rat using the shock-induced suppression of drinking (SSD) test.; type: functional; details: read-out: MED; in short: as §2
[7] = biological target: T1, GABA-A receptor; anion channel (Rattus norvegicus) (UniProt O09028+P15431+P18506+P18508+P19969+P20236+P23574+P23576+P28471+P28473+P30191+P62813+P63079+P63138+Q91ZM7+Q9ES14); assay: Displacement of [3H]flunitrazepam from GABA-A benzodiazepine receptor of rat cerebral cortex at 50 nM; type: tissue-based; in short: as §3
[8] = Ethanol interaction ratio (EIR) of the compound.; type: ADME
In short: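 Ratio computed as rat rotorod ED50 for drug given with ethanol (mg/kg) divided by the SSD minimum effective dose (mg/kg), both orally. The SSD MED is the lowest dose (N=8/dose) giving a significant rise (p < 0.05, Student's t test) in mean shocks taken versus vehicle in the rat shock-induced suppression of drinking test.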

Rattus norvegicus [9] = assay: Compound was tested in vivo for activity to induce sedation or ataxia in rat using rotarod test; type: functional
Monkey = assay: Compound was tested for activity using primate conflict test in monkey.; type: functional; details: Cercopithecidae, in Primates; read-out: MED
Rattus norvegicus [10] = assay: Compound was tested in vivo for antagonistic activity against metrazole-induced convulsions in rat; type: functional
Rattus norvegicus [11] = species: Rattus norvegicus; assay: Compound was tested for activity against ethanol-induced impairment of rota rod performance in rat.; type: functional
[12] = biological target: GABA-A receptor; anion channel; assay: Inhibition of [3H]flunitrazepam binding to GABA-A benzodiazepine receptor of rat cortex
[13] = biological target: GABA-A receptor; anion channel; assay: Inhibition of [3H]flunitrazepam binding to GABA-A benzodiazepine receptor of rat cerebellum; type: tissue-based
Rattus norvegicus [14] = species: Rattus norvegicus; assay: Sedative liability index (SLI) to indicate the separation between the anxiolytic and ataxic doses in rats; type: functional
In short: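 Ratio computed as rat rotorod ED50 (mg/kg) divided by the SSD minimum effective dose (mg/kg), with both given orally. The SSD MED is the lowest dose (N=8/dose) giving a significant increase (p < 0.05, Student's t test) in mean shocks taken over vehicle control in the rat shock-induced suppression of drinking test.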

[15] = biological target: T1, GABA-A receptor; anion channel (Rattus norvegicus); assay: Displacement of [3H]flunitrazepam from GABA-A benzodiazepine receptor of rat cerebral cortex at 5000 nM; type: tissue-based; in short: as §3
Rattus norvegicus [16] = assay: Minimum effective dose (po) tested for its anxiolytic activity in rat using the shock-induced suppression of drinking (SSD) test; NS is No Significant activity at 50 mg/Kg; type: functional, organism-based; in short: as §2
Rattus norvegicus [17] = species: Rattus norvegicus; assay: Compound was tested for activity against ethanol-induced impairment of rotarod performance in rat.; type: functional
Rattus norvegicus [18] = assay: Minimum effective dose (ip) tested for its anxiolytic activity in rat using the shock-induced suppression of drinking (SSD) test; NS is No Significant activity at 25 mg/Kg; type: functional, organism-based; in short: as §4
[19] = biological target: T1, GABA-A receptor; anion channel (Rattus norvegicus); assay: Displacement of [3H]flunitrazepam from GABA-A benzodiazepine receptor of rat cerebral cortex at 800 nM; type: tissue-based; in short: as §3
Rattus norvegicus [20] = assay: Minimum effective dose (po) tested for its anxiolytic activity in rat using the shock-induced suppression of drinking (SSD) test; NS is No Significant activity at […]; type: functional, organism-based; in short: as §2
[21] = biological target: T1, GABA-A receptor; anion channel (Rattus norvegicus); assay: Displacement of [3H]flunitrazepam from GABA-A benzodiazepine receptor of rat cerebral cortex at 500 nM; type: tissue-based; in short: as §3
[22] = biological target: GABA-A receptor; anion channel; assay: as §1; type: tissue-based; remark: listed apart in the source
In short: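 [3H]Flunitrazepam displacement from rat cerebral cortex benzodiazepine receptors, run in triplicate with under 7% variation between values. IC50 is the concentration (nM) giving half-maximal inhibition of binding, determined from three or more concentrations.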

Rattus norvegicus [23] = assay: Minimum effective dose (ip) tested for its anxiolytic activity in rat using the shock-induced suppression of drinking (SSD) test; NS is No Significant activity at 160 mg/Kg; type: functional, organism-based; in short: as §4

Question: What does the source list for `C=CCOC(=O)c1cnc2c(cnn2CCCCC)c1N`?
Answer: IC50 [1]: 16 nM; MED (Rattus norvegicus [2]): inactive

Question: With `CCCNc1c(C(=O)OCC)c(C)nc2c1cnn2CC` as the compound, how does the IC50 [3] read?
Answer: Not Active

Question: What about the MED (Rattus norvegicus [4]) of the same compound?
Answer: inactive

Question: Which MED (Rattus norvegicus [5]) does the source give for `CCCCCn1ncc2c(N)c(C(=O)OCC)c(CC)nc21` here?
Answer: inactive

Question: What about the IC50 [1] of the same compound?
Answer: 302 nM

Question: Which results are given for `C=CCNC(=O)c1c(C)nc2c(cnn2CCCCC)c1N`?
Answer: minimal effective dose (Rattus norvegicus [6]): 50 mg/kg; inhibition [7]: 0%

Question: For `C=CCNC(=O)c1cnc2c(cnn2CCC#CC)c1N`, which EIR [8] is on record?
Answer: 3.9

Question: What about the ED50 (Rattus norvegicus [9]) of the same compound?
Answer: 25.1 mg/kg

Question: And the minimal effective dose (Monkey)?
Answer: 3.1 mg/kg

Question: And the ED50 (Rattus norvegicus [10])?
Answer: 1 mg/kg

Question: What about the ED50 (Rattus norvegicus [11]) of the same compound?
Answer: 3.1 mg/kg

Question: And the minimal effective dose (Rattus norvegicus [6])?
Answer: 0.8 mg/kg

Question: And the IC50 [12]?
Answer: 81 nM

Question: And the IC50 [1]?
Answer: 81 nM

Question: And the IC50 [13]?
Answer: 19 nM

Question: And the SLI (Rattus norvegicus [14])?
Answer: 31.4

Question: With `CCCCCn1ncc2c(N)c(C(=O)NCCCC)c(C)nc21` as the compound, how does the inhibition [15] read?
Answer: 31%

Question: And the MED (Rattus norvegicus [16])?
Answer: inactive

Question: With `CN1C(=O)CN=C(c2ccccc2)c2cc(Cl)ccc21` [DIAZEPAM] as the compound, how does the EIR [8] read?
Answer: 0.5

Question: And the ED50 (Rattus norvegicus [9])?
Answer: 10.2 mg/kg

Question: And the minimal effective dose (Monkey)?
Answer: 1.6 mg/kg

Question: And the ED50 (Rattus norvegicus [10])?
Answer: 8.4 mg/kg

Question: What about the ED50 (Rattus norvegicus [17]) of the same compound?
Answer: 2.5 mg/kg

Question: What about the minimal effective dose (Rattus norvegicus [6]) of the same compound?
Answer: 5 mg/kg

Question: What about the SLI (Rattus norvegicus [14]) of the same compound?
Answer: 2

Question: Which results are given for `CCOC(=O)c1c(C)nc2c(cnn2CC)c1N(C)C`?
Answer: MED (Rattus norvegicus [18]): inactive; inhibition [19]: 13%

Question: With `CCCCCn1ncc2c(N)c(C(=O)OCC)c(C(C)C)nc21` as the compound, how does the MED (Rattus norvegicus [20]) read?
Answer: inactive

Question: And the inhibition [21]?
Answer: 54%

Question: Which results are given for `C#CCCCn1ncc2c(N)c(C(=O)NCC=C)cnc21`?
Answer: minimal effective dose (Rattus norvegicus [6]): 6.3 mg/kg; IC50 [22]: 9.3 nM

Question: Which results are given for `CCOC(=O)c1cc2cnn(CC)c2nc1C`?
Answer: inhibition [15]: 14%; NS (Rattus norvegicus [23]): inactive
